# Assay results: PubChem BioAssay AID463111 (Johns Hopkins Ion Channel Center, 2010)
# Among all 310,000 compounds or so, about 2,800 (0.9%) were called active.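 Rule for the calls: active = B-score of the integrated calcium signal more than 4 SD below the library mean, with starting fluorescence not abnormally high; inactive = the rest.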 This excerpt belongs to a sample that is enriched for actives. Residues, ends and D or L forms follow the SMILES beside them. *: point of attachment. Bz = O=C(c1ccccc1)*
# Experiment: RGS4 potentiators or activators, primary screen, cell-based, HEK293 M3R inducible RGS4, calcium flux (AID 463111);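 for B-score: negative B-score means reduced calcium response which marks RGS4 activation or potentiation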
# Conditions: HEK293 M3R/inducible RGS4, carbachol calcium flux Fluo4, at 10 µM; stronger effect = lower value
# In short: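 Test system: HEK293 cells with stable M3R and inducible RGS4; also added: carbachol at ECmax as muscarinic agonist stimulus; schedule: dye loading 30 min 37 °C, buffer rest 30 min RT; technique: kinetic calcium fluorescence imaging with Fluo4-AM dye, 2 µM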
row,SMILES,B-score
1,C=CCn1c(SCC(=O)Nc2nc3ccccc3s2)nnc1-c1ccccc1O,inactive
2,O=C(Cn1c(N2CCN(C/C=C/c3ccccc3)CC2)nc2ccccc21)c1ccccc1,-8 (active)
3,CN1C(=O)c2cccc3c(N)ccc(c23)C1=O,inactive
4,FC(F)(F)c1cnc(Oc2ccccc2-c2nnc(-c3ccc(Cl)cc3)o2)c(Cl)c1,inactive
5,COc1ccc(Cl)cc1NC(=O)CCS(=O)(=O)c1cc2c(cc1C)NC(=O)CO2,-7.02 (active)
6,Cc1cccc(CC(=O)N2CCN=C2SCc2ccc([N+](=O)[O-])cc2)c1,inactive
7,Cc1ccccc1CNC(=O)CCC(=O)N1Cc2ccccc2Oc2ncccc21,inactive
8,Cc1ccccc1-c1nc(CS(=O)(=O)CC(=O)N2CCc3ccccc3C2)c(C)o1,inactive
9,Cc1cccc(-c2nc(Nc3ccc(O)cc3)c3ccccc3n2)c1,-8.56 (active)
10,CCOc1ccc(C(CC(=O)O)NC(=O)Cc2ccccc2)cc1OC (centres undefined),inactive
11,CCOC(=O)c1csc(NC(=O)c2ccc(S(=O)(=O)N3CCCC3)cc2)n1,inactive
12,O=C(COC(=O)c1cnccn1)Nc1ccc(Cl)cc1C(F)(F)F,inactive
13,COC(=O)c1cccc(C(=O)N2CCC(CCC(=O)NCc3ccc(F)cc3)CC2)c1,inactive
14,O=C(COc1ccc(Cl)cc1[N+](=O)[O-])N1CCCCC1,inactive
15,O=C1Nc2ccc(Br)cc2/C1=N/N=C/C1=C(N2CCOCC2)C(=C\c2ccccc2)/CC1,inactive
16,O=C(Oc1ccc([N+](=O)[O-])cc1)c1ccc(Cl)c(S(=O)(=O)N2CCCCC2)c1,inactive
17,Cc1cc(C)cc(NS(=O)(=O)c2ccc(Oc3ncc(C(F)(F)F)cc3Cl)cc2)c1,-8.23 (active)
18,Cc1cnc(C(=O)OCc2c(C)cc(C(C)(C)C)cc2C)cn1,inactive
19,Cc1cc2oc(=O)cc(CN3CCN(Cc4ccccc4)CC3)c2cc1C,inactive
20,COc1ccc(Nc2nc(-c3cccnc3)nc3ccccc23)cn1,inactive
21,COC(=O)c1cc2occc2n1Cc1nc(-c2ccccc2C)oc1C,-7.3 (active)
22,Cc1ccc(OC(=O)c2ccccc2C(=O)OCC(F)(F)C(F)F)cc1,inactive
23,COc1ccccc1-c1cnn2c(N3CCOCC3)cc(C)nc12,inactive
24,CC(=O)Nc1ccc(/C(C)=N/NC(=O)CN(c2ccccc2Br)S(C)(=O)=O)cc1,inactive
25,CCc1c(C)sc(NC(=O)c2ccc(Br)o2)c1C(=O)OC,-10.4 (active)
26,Cc1cccc(C(=O)Nc2ccc(C(=O)N/N=C/c3cccc(C)n3)cc2)c1,inactive

row,SMILES,B-score
1,COc1ccc(C(=O)NC(=S)Nc2ccccc2N2CCN(S(C)(=O)=O)CC2)cc1OC,inactive
2,CC(C)CNC(=S)NNC(=O)c1ccccc1OC(F)F,inactive
3,Cc1ccc(CNC(=O)Cn2cnc(S(=O)(=O)N3CCCCC3)c2)o1,inactive
4,CS(=O)(=O)Nc1ccc(C2=NN(S(C)(=O)=O)C(c3cccs3)C2)cc1 (centres undefined),inactive
5,CCC1CCCCN1CCCNC(=O)Cn1nc(-c2ccccc2)ccc1=O (centres undefined),inactive
6,CC(C)c1nnc(NC(=O)COC(=O)/C=C/c2ccc([N+](=O)[O-])cc2)s1,inactive
7,CN(C)CCOc1ccc(Cl)cc1C(C)(C)C,-7.65 (active)
8,CN1CCN(c2ccc(S(=O)(=O)Nc3ccccc3)cc2[N+](=O)[O-])CC1,-8.35 (active)
9,OCCC1CN(Cc2ccc3nsnc3c2)CCN1C1CCCC1 (centres undefined),-8.81 (active)
10,CC(NCc1nc2ccccc2n1C)C12CC3CC(CC(C3)C1)C2 (centres undefined),inactive
11,Cc1ccc(-c2cc(C(=O)Nc3nn[nH]n3)c3ccccc3n2)c(C)c1,inactive
12,COc1cccc(CNC(=O)CCC2CCCN(C(=O)c3ccc(F)c(Cl)c3)C2)c1 (centres undefined),inactive
13,CN(C)c1ccc(/C=C2\NC(=S)N(Cc3ccccc3)C2=O)cc1,-12 (active)
14,COc1cccc2sc(N(CCCN(C)C)C(=O)CCS(=O)(=O)c3ccccc3)nc12,inactive
15,CC(NCCc1ccc(S(N)(=O)=O)cc1)C(=O)NCc1ccccc1 (centres undefined),inactive
16,CCC1CCCCN1CCCNC(=O)c1cc2c(Cl)nc3ccccc3c2s1 (centres undefined),-8.65 (active)
17,O=S(=O)(c1ccc(Br)cc1)n1ccc2ccccc21,-7.7 (active)
18,COc1ccccc1C(=O)N/C(=C/c1ccc2c(c1)OCO2)C(=O)Nc1cccc(C(=O)O)c1,inactive
19,N/C(=N\OC(=O)Cc1ccc([N+](=O)[O-])cc1)c1ccccn1,inactive
20,Cc1cc(/C=C2/C(=N)N3C(=NC2=O)SN=C3S(C)(=O)=O)c(C)n1-c1ccccc1,inactive
21,Nc1nc(SCc2cccc(Br)c2)n[nH]1,inactive
22,CCOC(=O)c1c(-c2ccccc2)csc1NC(=S)NC(=O)c1ccccc1,inactive
23,CCCCN1C(=O)/C(=C/C=C2/C=Cc3ccccc3N2CC)SC1=S,inactive
24,O=C(NC(Cc1ccccc1)C(=O)N1CCCC1C(=O)O)c1ccccc1 (stereo not drawn) (Bz-Phe-Pro-OH; configuration not given here),inactive
25,COc1ccc(CC2(CO)CCN(Cc3cnn(C)c3)CC2)cc1,inactive
26,Oc1ccccc1N1CCN(c2ncnc3sc(-c4ccccc4)cc23)CC1,-9.36 (active)

row,SMILES,B-score
1,C#CC(CCN1CCCCC1)(OC)c1ccccc1 (centres undefined),-8.27 (active)
2,CCN1CCN(c2sc(S(C)(=O)=O)nc2S(=O)(=O)c2ccc(Cl)cc2)CC1,inactive
3,N#CC1(C#N)C(C(=O)C23CC4CC(CC(C4)C2)C3)C12CCOCC2 (centres undefined),inactive
4,O=C(O)CC(SCC(=O)Nc1ccc(Br)cc1)C(=O)O (centres undefined),inactive
5,COc1cc(/C=C(\C#N)c2nc3c(s2)CC(C)CC3)ccc1O (centres undefined),inactive
6,COc1ccc(-c2cc(C(=O)N(C)CC(=O)Nc3ccccc3Cl)c3ccccc3n2)cc1OC,inactive
7,CCc1cccc(CC)c1NC(=O)COc1ccccc1C(=O)c1cc(C#N)c(=O)n(C2CCCCC2)c1,inactive
8,CN1C=CC=C/C1=C1\SC(=S)N(Cc2ccccc2)C1=O,-9.24 (active)
9,CN(C)c1ccc2c(=O)[nH][nH]c(=O)c2c1,inactive
10,CCS(=O)(=O)Nc1ccc(C2=NN(C(C)=O)C(c3cccs3)C2)cc1 (centres undefined),inactive
11,CC(C)Oc1ccc(CN2CCC(n3nccc3NC(=O)c3cccnc3)CC2)cc1,inactive
12,COc1cccc(CNC(=O)CCC2CCCN(Cc3ccc(OC(F)F)cc3)C2)c1 (centres undefined),-12 (active)
13,Cc1cccc(C)c1NC(=O)C1(C)c2cccc[n+]2CC(=O)N1Cc1cccs1 (centres undefined),inactive
14,CN(C(=O)CN1C(=O)CCSc2ccc(S(=O)(=O)N3CCCC3)cc21)c1ccccc1,inactive
15,COc1ccc(NS(=O)(=O)c2ccc(N3CCN(CCO)CC3)c([N+](=O)[O-])c2)cc1,inactive
16,COc1cccc(/C=N/Nc2ncc(C(F)(F)F)cc2Cl)c1O,inactive
17,N/C(Cc1ccc([N+](=O)[O-])cc1)=N\OC(=O)C1CCCCC1,inactive
18,CCCCn1c(N)c(N(CC(C)C)C(=O)C2CSC3(C)CCC(=O)N23)c(=O)[nH]c1=O (centres undefined),inactive
19,O=C(Nc1ccccc1C(=O)Nc1ccncc1)c1ccc([N+](=O)[O-])cc1,inactive
20,CCC(Oc1ccccc1C)C(=O)Nc1ccc(S(=O)(=O)Nc2cc(C)on2)cc1 (centres undefined),inactive
21,Cn1nc(C(F)(F)F)c2cc(NC(=O)OCC(C)(C)C)sc21,inactive
22,CNC(=O)c1ccsc1NC(=O)c1ccc(S(=O)(=O)N2CCOCC2)cc1,inactive
23,c1ccc2c(c1)CSc1sccc1C2=C1CCNCC1,-7.49 (active)
24,COc1cccc(OC)c1C(=O)OCC(=O)/C(C#N)=C(\C)N,inactive
25,CCn1ccnc1CN1CCCC(C(=O)c2ccc3c4c(cccc24)CC3)C1 (centres undefined),inactive
26,COc1cccc(/C=N/NC(=O)c2[nH]nc3c2CCc2ccccc2-3)c1O,inactive

row,SMILES,B-score
1,COc1ccc(C(=O)Oc2ccc(-c3nnco3)cc2)cc1S(=O)(=O)N1CCOCC1,inactive
2,Cc1cc(C)cc(OCC(=O)O/N=C(\N)Cc2ccc([N+](=O)[O-])cc2)c1,-7.82 (active)
3,COc1ccc(-c2csc3ncnc(Oc4ccc5c(C)cc(=O)oc5c4)c23)cc1,inactive
4,O=C(CN1CCC(NC(=O)C2CC2)CC1)Nc1ccccc1[N+](=O)[O-],inactive
5,CC(C)[C@H](NC(=O)c1ccc(F)cc1)C(=O)OCC(=O)NC(=O)c1cccn1C,inactive
6,Nc1nc(NC(=O)/C=C/c2ccc(F)cc2)nn1-c1ccccc1,inactive
7,O=C(Nc1cc2c3c(c1)C1CCCC1CN3CC1CCCC21)c1ccc([N+](=O)[O-])cc1 (centres undefined),-8.07 (active)
8,Cc1cc(C)c(NC(=O)C[N+](C)(C)CC(O)COc2cccc3ccccc23)c(C)c1 (centres undefined),inactive
9,COCCCNS(=O)(=O)c1cccc(S(=O)(=O)c2cccc(S(=O)(=O)NCCCOC)c2)c1,inactive
10,COc1ccc(C(CC(=O)c2ccccc2)S(=O)(=O)c2ccccc2)cc1 (centres undefined),inactive
11,COc1cccc(C(=O)N2CCCC(CCC(=O)NCc3ccc(F)c(F)c3)C2)c1 (centres undefined),inactive
12,CCn1c(SC)nc(O)c(C(c2ccc(OC)c(O)c2)c2c(O)nc(SC)n(CC)c2=O)c1=O,inactive
13,O=C(c1ccc(F)c(S(=O)(=O)N2CCOCC2)c1)N(CCc1ccccc1)Cc1ccccc1,inactive
14,CCCCCOc1ccc(CSC2=NCCN2)cc1[N+](=O)[O-],inactive
15,CCOC(=O)N1CCN(C(=O)c2ccc(S(=O)(=O)Nc3cccc(C(F)(F)F)c3)cc2)CC1,inactive
16,O=C1NCC(=O)N(Cc2ccccc2)/C1=C/c1ccccc1,inactive
17,CCN1C(=O)/C(=C2/Sc3ccccc3N2CCCS(=O)(=O)O)SC1=S,inactive
18,O=C(Nc1nccs1)C1CCN(S(=O)(=O)c2ccc(Cl)c(C(F)(F)F)c2)CC1,inactive
19,CCC1=Nc2cc(C(=O)NCCN3CCCC3)ccc2Sc2ccc(C)cc21,inactive
20,NS(=O)(=O)c1ccc(CCNS(=O)(=O)c2cccc3cccnc23)cc1,inactive
21,CCCN1C2=C(C(=O)CCC2)C(c2ccc(O)c(Br)c2)C2=C1CCCC2=O,inactive
22,C=CS(=O)c1sc(Cl)c(N2CCOCC2)c1[N+](=O)[O-] (centres undefined),inactive
23,O=C(NCCCCc1ccccc1)C1CC(c2ccc([N+](=O)[O-])cc2)=NO1 (centres undefined),inactive
24,OC1CCCN(c2ncnc3c2nnn3Cc2c(F)cccc2Cl)C1 (centres undefined),inactive
25,COc1ccc(CNC(=O)C(c2ccc(O)cc2)N(Cc2ccco2)C(=O)c2snc(C(N)=O)c2N)cc1 (centres undefined),inactive
26,CSc1nc(-c2ccco2)nn1C(=O)c1ccccc1Cl,inactive
